Values joined by “and” are separate entries in the source; they are usually repeats but may differ in a detail not shown here. Equal values may be shown once.

In one data set the test system is TAMH cells. Nature of the data set: MTT cell viability assay, TAMH cells. It counts as cell-based, mouse. The settings on record: for LD50 / LD25: TAMH cells, MTT; for LD50: 24 h exposure; for LD25: 48 h exposure; for Tox./Act. (toxicity/activity ratio, safety index): average LD25 (48 h, TAMH) divided by average EC50 (KV7.2/3). The essentials: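 MTT viability read-out in TAMH (transgenic mouse hepatocyte) and HEP-G2 (human hepatoma) cell lines. LD50 was taken after 24 h of exposure. […] LD50 values are means with standard deviations of 4–5 independent determinations. The ratio uses the mean EC50 from a thallium-flux KV7.2/3 assay (30 min exposure, four-parameter logistic fit).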

The nature of data set [1]: Anodic peak potential by cyclic voltammetry. It counts as physicochemical. The settings on record: 1.0 mM compound in 100 mM TRIS‐buffer (pH 7.4).
The nature of data set [2]: LogD7.4 determination from HPLC retention times with calibration curve. It counts as physicochemical. The settings on record: pH 7.4; for logD 7.4: from HPLC retention factor and calibration curve.
Another data set concerns the target KV7.2/KV7.3 channel (Homo sapiens, UniProt O43525+O43526). It counts as cell-based. The settings on record: for Emax: HEK293; for KV7.2/KV7.3 channel opening activity (in words): thallium flux assay, compared with 1.
Another data set has as its system HEP‐G2 cells. Nature of the data set: MTT cell viability assay, HEP-G2 cells. It counts as cell-based, human. The settings on record: for LD50 / LD25: HEP‐G2 cells, MTT; for LD50: 24 h exposure; for LD25: 48 h exposure; for Tox./Act. (toxicity/activity ratio, safety index): average LD25 (48 h, HEP‐G2) divided by average EC50 (KV7.2/3). (In general: Tetrazolium dyes change colour on reduction, which living cells bring about.)

Sequence of KV7.2/KV7.3 channel (O43525 whole entry): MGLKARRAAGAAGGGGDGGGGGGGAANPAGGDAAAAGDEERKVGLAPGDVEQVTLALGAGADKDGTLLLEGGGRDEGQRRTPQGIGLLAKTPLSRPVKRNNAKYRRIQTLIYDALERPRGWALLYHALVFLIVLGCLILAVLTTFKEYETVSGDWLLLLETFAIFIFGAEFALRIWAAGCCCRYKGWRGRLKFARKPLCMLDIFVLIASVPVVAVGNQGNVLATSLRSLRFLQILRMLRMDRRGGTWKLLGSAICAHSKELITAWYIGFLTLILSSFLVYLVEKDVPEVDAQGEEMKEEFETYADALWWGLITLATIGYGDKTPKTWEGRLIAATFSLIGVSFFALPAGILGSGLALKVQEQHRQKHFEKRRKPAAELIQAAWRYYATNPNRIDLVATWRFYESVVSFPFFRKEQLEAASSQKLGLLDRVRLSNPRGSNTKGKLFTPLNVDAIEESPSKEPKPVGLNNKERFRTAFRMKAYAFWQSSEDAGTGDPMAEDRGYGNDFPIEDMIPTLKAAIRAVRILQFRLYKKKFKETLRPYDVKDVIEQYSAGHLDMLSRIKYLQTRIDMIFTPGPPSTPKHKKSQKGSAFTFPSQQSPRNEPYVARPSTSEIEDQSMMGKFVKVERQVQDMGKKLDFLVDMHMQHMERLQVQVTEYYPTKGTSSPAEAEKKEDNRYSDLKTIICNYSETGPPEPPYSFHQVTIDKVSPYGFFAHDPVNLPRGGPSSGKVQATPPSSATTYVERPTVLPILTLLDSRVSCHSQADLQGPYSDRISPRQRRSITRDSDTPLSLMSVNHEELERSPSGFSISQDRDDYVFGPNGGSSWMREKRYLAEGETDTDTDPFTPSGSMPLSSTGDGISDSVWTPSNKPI
Sequence of KV7.2/KV7.3 channel (O43526 whole entry): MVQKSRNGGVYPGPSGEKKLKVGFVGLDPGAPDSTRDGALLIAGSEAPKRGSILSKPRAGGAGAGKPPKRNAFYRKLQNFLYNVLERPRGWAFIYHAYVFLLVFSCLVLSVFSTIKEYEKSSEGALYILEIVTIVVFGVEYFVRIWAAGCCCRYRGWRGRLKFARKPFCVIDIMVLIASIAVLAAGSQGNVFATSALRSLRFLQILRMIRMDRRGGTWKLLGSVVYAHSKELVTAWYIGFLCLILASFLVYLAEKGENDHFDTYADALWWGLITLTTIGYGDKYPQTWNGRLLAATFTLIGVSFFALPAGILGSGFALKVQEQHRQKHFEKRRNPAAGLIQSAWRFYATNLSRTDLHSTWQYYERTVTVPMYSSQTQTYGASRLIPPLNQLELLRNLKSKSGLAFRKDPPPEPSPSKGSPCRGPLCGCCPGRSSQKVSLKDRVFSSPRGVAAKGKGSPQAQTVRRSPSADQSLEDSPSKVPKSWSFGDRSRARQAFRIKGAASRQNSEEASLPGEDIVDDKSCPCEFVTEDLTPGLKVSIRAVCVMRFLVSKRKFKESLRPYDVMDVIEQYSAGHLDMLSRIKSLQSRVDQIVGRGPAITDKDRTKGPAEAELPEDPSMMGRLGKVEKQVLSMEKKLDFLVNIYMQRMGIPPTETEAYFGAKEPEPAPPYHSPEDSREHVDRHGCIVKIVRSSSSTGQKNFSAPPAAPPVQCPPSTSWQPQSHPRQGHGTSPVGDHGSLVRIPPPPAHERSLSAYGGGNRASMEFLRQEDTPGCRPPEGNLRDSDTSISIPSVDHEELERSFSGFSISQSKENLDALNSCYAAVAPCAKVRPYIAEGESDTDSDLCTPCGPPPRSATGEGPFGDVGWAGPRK

As a reminder, the chromatographic logD is lipophilicity estimated from chromatographic retention. As usually defined, the EC50 is the concentration giving half of the maximal effect. Low values mean an effect from little substance, high ones a need for much substance. The term Emax denotes the maximal effect, on the per cent scale that the assay sets. As for `CNc1nc(SCc2ccccc2)ccc1NC(=O)Cc1cc(F)cc(F)c1` [9 g, N‐[6‐(Benzylthio)‐2‐(methylamino)pyridin‐3‐yl]‐2‐(3,5‐difluorophenyl)acetamide], in the data set on TAMH cells, the LD50 is above 7.5 µM; the LD25 was 6 ± 3 µM and 6 ± 03 µM; the “Tox./Act. (toxicity/activity ratio, safety index)” value worked out at 400. Further, the “Anodic peak potential E pa” value in data set [1] turned out to be 631 mV. The same compound gave a chromatographic logD in data set [2] of 4.27. Further, on KV7.2/KV7.3 channel, a half-maximal response (EC50) required 0.015 ± 0.002 µM; the maximal effect (Emax) stood at 147 ± 9%; the “KV7.2/KV7.3 channel opening activity (in words)” value was “markedly more potent and effective”. Further, in the data set with HEP‐G2 cells, the LD50 was above 10 µM; the LD25 worked out at 4 ± 4 µM; the “Tox./Act. (toxicity/activity ratio, safety index)” value was 267.

Turning to `CCOC(=O)Nc1ccc(SCCN2CCCCC2)nc1N` [9 f], the LD50 in the data set on TAMH cells and with HEP‐G2 cells was above 500 µM in each case. Further, the “Anodic peak potential E pa” value in data set [1] was 573 mV. For the same compound, in data set [2], the “logD 7.4” value is 2.04.

For `CCOC(=O)Nc1ccc(SC(=O)c2ccc(F)cc2)nc1N` [9 e, S-{6-Amino-5-[(ethoxycarbonyl)amino]pyridin-2-yl} 4-fluorobenzothioate], the LD50 in the data set with TAMH cells is above 125 µM. The “Anodic peak potential E pa” value in data set [1] stood at 573 mV. This compound also yielded a chromatographic logD in data set [2] of 3. Further, on KV7.2/KV7.3 channel, the EC50 was above 10 µM and the “KV7.2/KV7.3 channel opening activity (in words)” value is “inactive in the tested concentration range”. In the data set on HEP‐G2 cells, this compound yielded an LD50 above 250 µM.

As for `Nc1nc([S+]([O-])Cc2ccc(F)cc2)ccc1NC(=O)c1ccc(F)c(F)c1` (centres unmarked) [10 a, N-[2-Amino-6-(4-fluorobenzylsulfinyl)pyridin-3-yl]-3 ,4-difluorobenzamide], the LD50 in the data set on TAMH cells is above 100 µM; with HEP‐G2 cells it was above 125 µM. In addition, in data set [1], the “Anodic peak potential E pa” value is given as 628 mV. Besides, the chromatographic logD in data set [2] is 3.24. At KV7.2/KV7.3 channel, this compound had a half-maximal effective concentration (EC50) above 10 µM.

Take `CCOC(=O)Nc1ccc([S+]([O-])Cc2ccc(-c3ccccc3)cc2)nc1N` (centres unmarked) [10 b, E t hyl {6-[(1,1'-biphenyl-4-yl)methylsulfinyl]-2-aminopyridin-3-yl}carbamate]: the LD50 in the data set on TAMH cells and with HEP‐G2 cells was above 63 µM each time. The “Anodic peak potential E pa” value in data set [1] worked out at 654 mV. This compound also gave a chromatographic logD in data set [2] of 3.72. The compound further displayed an EC50 at KV7.2/KV7.3 channel above 10 µM.

As for `CCOC(=O)Nc1ccc(SCc2ccc(F)cc2)nc1C` [9 h, E t hyl [6-(4-fluorobenzylthio)-2-methylpyridin-3-yl]carbamate], in the data set on TAMH cells, the LD50 is above 10 µM and the LD25 was above 10 µM. In addition, the “Anodic peak potential E pa” value in data set [1] was found to be 855 mV. In data set [2], this compound registered a chromatographic logD of 3.85. At KV7.2/KV7.3 channel, this compound gave an EC50 of 0.269 ± 0.031 µM and an Emax of 129 ± 3%. In the data set on HEP‐G2 cells, the LD50 was above 30 µM; the LD25 was determined as 25 ± 16 µM; the “Tox./Act. (toxicity/activity ratio, safety index)” value is 93.

Consider `CCOC(=O)Nc1ccc(SCc2ccccn2)nc1N` [9 d, Ethyl-{2-amino-6-[(pyridin-2-ylmethylthio)pyridin-3-yl]}carbamate], for which the LD50 with TAMH cells is above 1000 µM; in the data set on HEP‐G2 cells it was 831 ± 149 µM. Besides, the “Anodic peak potential E pa” value in data set [1] is 499 mV. Besides, the “logD 7.4” value in data set [2] turned out to be 2.62.

Consider `CCOC(=O)Nc1ccc(SCc2cc(OC)cc(OC)c2)nc1N` [9 c, Ethyl-{2-amino-6-[(3 ,5-dimethoxybenzylthio)pyridin-3-yl]}carbamate], for which the LD50 in the data set on TAMH cells was above 250 µM; in the data set on HEP‐G2 cells it was 134 ± 22 µM. The “Anodic peak potential E pa” value in data set [1] came out at 450 mV. The “logD 7.4” value in data set [2] is 3.61.

As for `Nc1nc(SCc2ccc(F)cc2)ccc1NC(=O)c1ccc(F)c(F)c1` [9 a, N-{2-A mino-6-[(4-fluorobenzyl)thio]pyridin-3-yl}-3,4-difluorobenzamide], in the data set on TAMH cells, the LD50 is above 30 µM; the LD25 amounted to 13 ± 04 µM; the “Tox./Act. (toxicity/activity ratio, safety index)” value is 50. For the same compound, in data set [1], the “Anodic peak potential E pa” value amounted to 442 mV. The same compound had a chromatographic logD in data set [2] of 3.9. On KV7.2/KV7.3 channel, the concentration giving a half-maximal response (EC50) was 0.26 ± 0.082 µM, the maximal effect (Emax) amounted to 100 ± 23% and the “KV7.2/KV7.3 channel opening activity (in words)” value is reported as “as active as the marketed drug 1”. In addition, in the data set on HEP‐G2 cells, the LD50 came to 8 ± 3 µM; the LD25 came out at 4 ± 1 µM; the “Tox./Act. (toxicity/activity ratio, safety index)” value was 15.

Take `CCOC(=O)Nc1ccc(SCc2ccc(-c3ccccc3)cc2)nc1N` [9 b, Ethyl-{6-[(1,1'-biphenyl-4-yl)methylthio]-2-aminopyridin-3-yl}carbamate]: in the data set with TAMH cells, the LD50 is above 63 µM; the LD25 was 14 ± 13 µM; the “Tox./Act. (toxicity/activity ratio, safety index)” value was 55. In addition, the “Anodic peak potential E pa” value in data set [1] came to 452 mV. In addition, the chromatographic logD in data set [2] was 4.34. On KV7.2/KV7.3 channel, the midpoint of the response, the EC50, lay at 0.253 ± 0.042 µM; the Emax stood at 69 ± 9%; the “KV7.2/KV7.3 channel opening activity (in words)” value is on record as “as active as the marketed drug 1”. The LD50 in the data set with HEP‐G2 cells is above 250 µM.

As to `CCOC(=O)Nc1ccc([S+]([O-])Cc2ccc(F)cc2)nc1C` (centres unmarked) [10 d], the LD50 with TAMH cells and in the data set with HEP‐G2 cells was above 500 µM throughout. Also, in data set [1], the “Anodic peak potential E pa” value was “n.o.^[g]”. Further, in data set [2], the chromatographic logD is 3.02. At KV7.2/KV7.3 channel, this compound showed an EC50 above 10 µM.

Consider `CCOC(=O)Nc1ccc(NCc2ccc(F)cc2)nc1N` [Compound 1, Flupirtine, reference compound], for which, in the data set with TAMH cells, the LD50 is 487 ± 51 µM; the LD25 is 103 ± 47 µM; the “Tox./Act. (toxicity/activity ratio, safety index)” value amounted to 112. Also, in data set [1], the “Anodic peak potential E pa” value stood at 350 mV. In addition, in data set [2], the chromatographic logD came out at 2.96. At KV7.2/KV7.3 channel, this compound registered an EC50 of 0.918 ± 0.099 µM and an Emax of 100%. Further, in the data set on HEP‐G2 cells, the LD50 was 547 ± 111 µM; the LD25 came to 74 ± 40 µM; the “Tox./Act. (toxicity/activity ratio, safety index)” value was determined as 81.

Values taken from paper PMC6331712 (ChemistryOpen, 2019).
